Data from PubChem BioAssay AID504382 (The Scripps Research Institute Molecular Screening Center, 2011).
About 460 (18%) of roughly 2,500 compounds were called active.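 Rule for the calls: active = mean activation above a cutoff of low control average plus 3 SD from the earlier screen (cut at about 12% in these data); inactive = the rest.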 A selection follows.

experiment: compound fluorescence interference without thin filaments, confirmation, artefact control for cardiac RTF calcium sensitizer project, biochemical (AID 504382); conditions: IANBD fluorescence interference counterscreen, buffer, EC20 Ca2+; at 7.2 µM; active compounds read high; scaled: EC20 calcium 0, EC100 calcium 100
Method in brief: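 Technique: fluorescence, 480/540 nm / Medium: MOPS-based buffer with KCl, MgCl2, EGTA, NTA, DTT, pH 7.2 / Probe or stimulus: calcium at EC20 level, 0.472 mM final / Repeats: triplicate wells per compound / Times: 15 min compound exposure at 25 °C / Measure: compound fluorescence interference relative to control well signal range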

Row | SMILES | fluorescence artifact activation
1 | CCn1nc(-c2ccccc2)c2nc3ccccc3nc21 | 4.1% (inactive)
2 | CC(C)c1ccc(C2c3[nH]c4ccccc4c3C[C@H]3C(=O)N(c4ccccc4C(=O)N4CCC(C(=O)O)CC4)C(=O)N23)cc1 (stereo not given in full) | 0.07% (inactive)
3 | COC(=O)c1cc2c(C)c(C)c3ccccn3c-2c1C(=O)OC | 0.46% (inactive)
4 | COc1cc(N2CCCC2)c(OC)cc1/C=C(/C#N)c1ccc(Br)cc1 | 0.93% (inactive)
5 | CN(C)c1ccc(/C=C(/C(=O)c2ccc(Cl)cc2Cl)n2cncn2)cc1 | -0.05% (inactive)
6 | Cn1c(C(=O)NCCCN2CCCCCC2)cc2c(=O)n(C)c3ccccc3c21 | 3.34% (inactive)
7 | O=C(NCc1cccc(C(F)(F)F)c1)c1cccc(S(=O)(=O)NCc2ccccc2)c1 | 0.02% (inactive)
8 | O=C(NCC1CCCO1)c1cccc2c1C(=O)c1ccc(N3CCC(Cc4ccccc4)CC3)cc1S2(=O)=O (stereo not given) | 0.63% (inactive)
9 | Cc1ccc(S(=O)(=O)Nc2ccccc2N(C)S(=O)(=O)c2ccc(C)cc2)cc1 | 2.27% (inactive)
10 | N#C/C(=C/c1ccc(N2CCCCCC2)o1)c1ccc(Cl)cc1 | 12.3% (active)
11 | CC(=O)c1nnn(-c2cccc(C#N)c2)c1C | 0.2% (inactive)
12 | Cc1ccc(Cn2c(Sc3nnc(C)s3)nc3c2c(=O)[nH]c(=O)n3C)cc1 | 42.6% (active)
13 | COc1ccc(NC(=O)/C(C#N)=C\c2ccc(N3CCOCC3)o2)cc1 | 8.28% (inactive)
14 | Cn1cc(/C=C2\SC(=S)N(N3CCOCC3)C2=O)c2ccccc21 | 0.4% (inactive)
15 | CS(=O)(=O)N(CC(=O)N/N=C/c1ccco1)c1ccccc1Br | 48.6% (active)
16 | O=C(Nc1ccccc1)C1CC2CCCC(C1)C2=O (stereo not given) | 2.4% (inactive)
17 | CCOc1c2ccc(C(=O)NCc3ccc(C)cc3)cc2nn1CCOC | 0.08% (inactive)
18 | CC(C)NC(=S)N/N=C/c1sc(N2CCCCC2)nc1-c1cccs1 | 0.18% (inactive)
19 | Cc1ccccc1N1C(=O)c2cccc3c(N(C)CCO)ccc(c23)C1=O | -0.04% (inactive)
20 | Cc1cc(C)nc(NS(=O)(=O)c2ccc(NC(=O)CSc3nc4ccccc4[nH]3)cc2)n1 | 0.03% (inactive)
21 | CCCCN(Cc1ccccc1)S(=O)(=O)c1ccc2c(c1)n(C)c(=O)c(=O)n2C | 0.08% (inactive)
22 | COc1ccccc1C(=O)NNC(=O)CCCN1C(=O)/C(=C/c2cccs2)SC1=S | -0.02% (inactive)
23 | COc1ccc2ccccc2c1C(O)c1nccn1C (stereo not given) | 10.5% (inactive)
24 | COC(=O)C1C2CC3c4[nH]c5cc(OC)ccc5c4CCN3CC2CC(OC(=O)CC(C)=O)C1OC (stereo not given) | 0.13% (inactive)

Row | SMILES | fluorescence artifact activation
25 | CCOC(=O)/C(=C/C=C1\Sc2ccccc2N1CC)C(C)=O | 51.3% (active)
26 | CC(NC(=O)CN1CCC(C(N)=O)CC1)c1ccccc1 (stereo not given) | -0.04% (inactive)
27 | CCOc1ccc(Cn2c3ccc(OC)cc3c3nc4ccccc4nc32)cc1 | 23.1% (active)
28 | Cc1cc(C)c(NC(=S)N(C)C)c(C)c1 | 31.3% (active)
29 | COc1cc(/C=C2/SC(=S)N(Cc3ccccc3)C2=O)cc(Cl)c1O | 1800% (active)
30 | O=C(O)c1cccc([N+](=O)[O-])c1C(=O)Nc1cccc2ccccc12 | 1.51% (inactive)
31 | Cn1c2c(c(=O)n(C)c1=O)C(C(F)(F)F)(C(F)(F)F)N=C(CCC1CCCCC1)N2 | 0.01% (inactive)
32 | N#C/C(=C/c1ccc(N2CCOCC2)o1)C(=O)Nc1ccccc1 | 0.03% (inactive)
33 | CCC(=O)N/C(=N/c1nc(C)cc(C)n1)Nc1ccccc1 | 0.29% (inactive)
34 | Cc1cc(-c2ccccc2C(=O)NC2CCCCC2)on1 | 0.27% (inactive)
35 | COc1ccc(-n2c(O)c(/C=N/NS(=O)(=O)c3cc(C)ccc3C)c3ccccc3c2=O)cc1OC | 0.84% (inactive)
36 | Cc1noc(NS(=O)(=O)c2ccc(NC(=O)CSc3nc4c(cc3C#N)CCC4)cc2)c1C | 0.31% (inactive)
37 | CC1(C)CC(=O)C=C(NCc2ccc(Cl)c(Cl)c2)C1 | -0.02% (inactive)
38 | CN(C)c1ccc(/C=C/C(=O)c2ccc(O)cc2)cc1 | -0.03% (inactive)
39 | CCCC(=O)Nc1ccc(-c2cnc(-c3ccc(NC(=O)CCC)cc3)nc2)cc1 | 0.08% (inactive)
40 | CC1(C)CCN2CCC(C)(C)c3c(O)ccc1c32 | 11.3% (inactive)
41 | Fc1ccc(C2=CC(c3ccc(Br)o3)n3ncnc3N2)cc1 (stereo not given) | 0.34% (inactive)
42 | C[n+]1ccc(/C=C/c2c[nH]c3ccccc23)cc1 | 57.3% (active)
43 | CCOc1cc(N2CCOCC2)c(OCC)cc1NC(=O)CCS(=O)(=O)c1ccc(Cl)cc1 | 9.02% (inactive)
44 | CCCCC1OC2(C)OC(=N)C1(C#N)C(C#N)(C#N)C2c1ccccc1 (stereo not given) | 0.23% (inactive)
45 | CN1C(=O)c2cccc3c(N(C)C)ccc(c23)C1=O | 70.1% (active)
46 | O=C(/C=C/c1cn(CC(O)CN2CCCCC2)c2ccccc12)c1cccs1 (stereo not given) | 14.5% (active)
47 | O=C(NN=Cc1c(O)ccc2ccccc12)c1ccncc1 | -0.04% (inactive)
48 | O=C(NCCN1CCOCC1)c1ccccc1N1C(=O)[C@@H]2Cc3c([nH]c4ccccc34)C(c3ccc(F)cc3)N2C1=O (stereo not given in full) | 0.13% (inactive)

Row | SMILES | fluorescence artifact activation
49 | COc1ccc(C(=O)c2sc3nc(C)cc(-c4cccs4)c3c2N)cc1 | 6.39% (inactive)
50 | O=C(c1ccccc1)N1CCCCC1 | 2.65% (inactive)
51 | COc1ccc(NC(=O)CNS(=O)(=O)c2cccs2)cc1 | -0.02% (inactive)
52 | COC(=O)c1ccc(Oc2c(F)c(F)nc(N3CCOCC3)c2F)cc1 | -0.07% (inactive)
53 | CCOC(=O)C1(CCc2ccccc2)CCN(C(=O)c2occc2C)CC1 | 3.37% (inactive)
54 | NC(=O)NNC1=Nc2cccc3cccc1c23 | 1.01% (inactive)
55 | O=C(COc1ccc(Cl)cc1)NCc1ccccc1 | 0.08% (inactive)
56 | Cn1nc(-c2ccccc2)c(C(=O)Nc2ccc(C(F)(F)F)cc2)c1Cl | 5.74% (inactive)
57 | CC(OC(=O)/C(C#N)=C/c1ccc(N(C)C)cc1)C(=O)N(C)c1ccccc1 (stereo not given) | 0.19% (inactive)
58 | CCC(Oc1cc(Cl)ccc1Cl)C(=O)NNC(=O)CCC(=O)O (stereo not given) | 0.03% (inactive)
59 | Cc1oc(-c2cc3c(cc2Cl)OCO3)nc1CN1CCCC(C(=O)N2CCOCC2)C1 (stereo not given) | 190% (active)
60 | O=C1CCC(=O)N(O)CCCCCNC(=O)CCC(=O)N(O)CCCCNC(=O)CCC(=O)N(O)CCCCCN1 | -0.06% (inactive)
61 | O=C(Cn1cnc2c(cnn2-c2ccccc2)c1=O)Nc1ccc(S(=O)(=O)N2CCOCC2)cc1 | 7.41% (inactive)
62 | Cc1ccc(NC(=O)C(OC(=O)c2ccc(F)cc2)c2ccccc2)cc1Cl (stereo not given) | -0.03% (inactive)
63 | CCCN(CCC)CC(O)Cn1cc(/C=C/C(=O)c2cccs2)c2ccccc21 (stereo not given) | 0.1% (inactive)
64 | CN1CCc2c(sc3c2C(=O)NC(c2ccco2)N3)C1 (stereo not given) | 0.18% (inactive)
65 | CCOC(=O)C1(Cc2cccc(OC)c2)CCCN(Cc2nccn2CC)C1 (stereo not given) | 0.29% (inactive)
66 | O=c1oc2c3c4c(cc2c(C(F)(F)F)c1CCN1CCOCC1)CCCN4CCC3 | -0.03% (inactive)
67 | COc1ccc(OC)c(NC(=O)NCCc2cccc(Cl)c2)c1 | 0.03% (inactive)
68 | CCSC1=N/C(=C\C=C2/Oc3ccccc3N2CC)C(=O)S1 | 9.59% (inactive)
69 | CCOC(=O)c1sc(=NC(=O)c2cc(OC)c(OC)c(OC)c2)n(C)c1C | 80.1% (active)
70 | CCOC(=O)C1=C(C)NC(=O)/C1=C\N(C)C | 0.04% (inactive)
71 | Cc1ccc(-n2nc(C)c(=O)c(-c3ccccc3)c2NC(=O)c2cccs2)cc1 | 1.25% (inactive)
72 | Cc1ccc(C(=O)N/C(=C/c2ccc(-c3ccc([N+](=O)[O-])cc3)o2)C(=O)NCCCN(C)C)cc1 | 0.29% (inactive)

Row | SMILES | fluorescence artifact activation
73 | Cc1ccccc1C(=O)NCCCc1ccccc1 | 0.02% (inactive)
74 | CC(C)(C)OC(=O)N1CCC(Cc2cc(-c3cccnc3)no2)(C(=O)O)CC1 | 3.74% (inactive)
75 | CC1=C/C(=C\C=C(C#N)C#N)N(C)c2ccccc21 | 0.3% (inactive)
76 | N#C/C(=C/c1ccc(N2CCCCC2)o1)C(=O)NCCc1c[nH]c2ccccc12 | 12.8% (active)
77 | c1ccc(Cn2c(-c3ccccc3)nc3nc4ccccc4nc32)cc1 | 6.17% (inactive)
78 | C=CCn1c(SCC(=O)Nc2nccs2)nnc1-c1ccco1 | 0.29% (inactive)
79 | O=C(CSc1nc2ccccc2s1)c1cc2ccccc2o1 | 6.22% (inactive)
80 | COc1cccc(CNC(=O)C2CCCN(c3nc4ccccc4o3)C2)c1 (stereo not given) | 0.08% (inactive)
81 | COc1ccc(-[n+]2c(C)cc(/C=C3\Sc4ccccc4N3C)cc2C)cc1 | 50.7% (active)
82 | CC(C)CCNC(=O)c1ccc2c(SCC(=O)O)c3c(nc2c1)CCC3 | 12.9% (active)
83 | CC(=O)Oc1ccc(N2C(=O)C3C(C2=O)C(C(=O)c2ccc(Cl)cc2)N2CCCC32)cc1 (stereo not given) | 12.2% (active)
84 | Cn1ncc(N=Cc2c(O)ccc3ccccc23)c1C(=O)Nc1cccc(Cl)c1 | 0.09% (inactive)
85 | CN(Cc1ccccc1)C(=O)c1ccc(NC(=O)Cc2ccc(NC(=O)C3CCCN(S(=O)(=O)c4cccc([N+](=O)[O-])c4)C3)cc2)cc1 (stereo not given) | 0.65% (inactive)
86 | O=C1OCC/C1=C\c1ccccc1O | -0.06% (inactive)
87 | CC(C)=CCC/C(C)=C/Cc1c(O)ccc(C(=O)/C=C/c2ccc(O)cc2)c1O | 177% (active)
88 | Cc1ccc2nc(/C(C#N)=C/c3ccc(-c4ccccc4C(=O)O)o3)[nH]c2c1 | 0.32% (inactive)
89 | COC(=O)c1sc(N2C(=O)C(O)=C(C(=O)c3ccc(C)o3)C2c2ccc(F)cc2)nc1C (stereo not given) | 7.6% (inactive)
90 | COc1cc(OC)cc(C(=O)NCC(=O)OC2CCOC2=O)c1 (stereo not given) | 6.1% (inactive)
91 | CN(Cc1ccccc1)C(=O)N1CCOCC1 | 0.11% (inactive)
92 | CCOc1ccc(NC(=S)c2ccncc2)cc1 | 0.07% (inactive)
93 | CCC1OC23CCCCC2C(C#N)(C(=N)O3)C1(C#N)C#N (stereo not given) | 0.21% (inactive)
94 | O=C1/C(=C\c2c(NCCOCCO)nc3ccccn3c2=O)SC(=S)N1Cc1ccco1 | 31.6% (active)
95 | CCN(CC)c1ccc(/C=C2\C(=O)c3ccc(C(=O)O)cc3C2=O)cc1 | 8.82% (inactive)
